How the values were obtained:
[1] = tested on: PC3 human prostate cells stably expressing GFP-LC3; assay: GFP-LC3 puncta high-throughput microscopy in PC3 cells; type: cell-based; details: 1 μM for 4 hours, control siRNA cells
How it was run: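 GFP-LC3 PC3 cells were used for a focused RNAi screen of kinases. 48 hours after siRNA transfection, cells received 1 μM of the catalytic mTOR inhibitors AZD8055 or INK128 for 4 hours. GFP-LC3 puncta were then imaged, with nuclei counterstained by DAPI. Results were reported as mean puncta number with standard deviation for each siRNA and drug treatment.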

[2] = tested on: A549 human lung cancer cells; assay: PE-AnnexinV FACS apoptosis in A549 cells; type: cell-based
How it was run: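 A549 human lung cancer cells received AZD8055 (1 μM) or DMSO together with increasing doses of test compound for 72 hours. Cells were then collected, stained with PE-AnnexinV and quantified by FACS. Read-out was the percentage of AnnexinV-positive cells, taken as cells actively undergoing apoptosis.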

[3] = tested on: A549 cells; assay: Cyto-ID autophagy dye imaging in A549 cells; type: cell-based, human; details: 5 μM 6965 for 2 hours, then 4 μM AZD8055 for 24 hours
How it was run: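 A549 cells were pretreated with or without test compound (5 μM) for 2 hours, then exposed to the catalytic mTOR inhibitor AZD8055 (4 μM) for 24 hours. Autophagic vacuoles were stained with the Cyto-ID autophagy detection kit and nuclei with DAPI. Read-out was immunofluorescence imaging.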

[4] = tested on: endogenous FAK, AMPK, mTOR, Akt, or Erk signaling; assay: immunoblot of endogenous growth pathway signaling in wild-type MEFs; type: cell-based, mouse; details: 10 μM
How it was run: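 Wild-type and Ulk1/Ulk2 double-knockout MEFs were given fresh DMEM with 10% FBS containing 1 μM INK128, 1 μM AZD8055 or DMSO, or EBSS starvation medium, with or without 10 μM test compound. Endogenous signaling was assessed by immunoblotting. Endogenous ULK1 activity was monitored with a phospho-specific antibody to Atg13 Ser318.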

[5] = tested on: panel of 456 purified human kinases; assay: DiscoveRx KINOMEscan competition-binding assay; details: tested at 10 μM

Compound	induction in GFP-LC3 puncta formation [1] [fold]	apoptotic (AnnexinV-positive) cells ([2]; AZD8055 (1 μM) alone, 72 hours) [%]	effect on AZD8055-induced autophagy (Cyto-ID dye accumulation) [3]	effect on endogenous FAK, AMPK, mTOR, Akt, or Erk signaling [4]	apoptotic (AnnexinV-positive) cells ([2]; 5 μM 6965 in the absence of AZD8055, 72 hours) [%]	number of kinases inhibited >95% [5]
COc1ccc(-c2ccc3c(N4CCOC[C@@H]4C)nc(N4CCOC[C@@H]4C)nc3n2)cc1CO [AZD8055, reference compound]	2	7	–	–	–	–
CC(C)n1nc(-c2ccc3oc(N)nc3c2)c2c(N)ncnc21 [INK128]	2	–	–	–	–	–
CNC(=O)c1ccccc1Oc1nc(Nc2cc(OC)c(OC)c(OC)c2)ncc1Br [SBI-0206965]	–	–	strongly suppressed	did not impair	10	10 out of 456

From paper PMC4530630 (Molecular cell, 2015)
